Results taken from PubChem BioAssay AID624013 (Broad Institute, 2012).
Where “and” joins values, the source holds several entries; their conditions need not be identical. Identical values can stand only once. Calls of active or inactive are those of the source.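 The calls were made as follows: active = compounds whose fitted growth inhibition curve reaches half effect at or below twice the top tested dose; inconclusive = flat inhibition between 30 and 70 percent, or poor fit; inactive = the rest.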

Tested on: Candida glabrata growth, glucose medium, OD600, 48 h
Test: glucose-fed Candida glabrata growth inhibitors – glucose medium, plate reader, dry powder, set 4, dose response (AID 624013)
Details: not given
Outline: (§1)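 System: Candida glabrata yeast cells, whole organism / Control set: amphotericin B 10 µM, positive / Signal: optical density at 600 nm (absorbance) / Buffer or medium: CSM-glucose medium / Schedule: compound exposure 48 h at 30 °C, static, humidified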
`CC1/C=C/C=C\C=C\C=C\C=C\C=C\C=C\C(O[C@H]2OC(C)C(O)C(N)C2O)CC2OC(O)(CC(O)CC(O)C(O)CCC(O)CC(O)CC(=O)OC(C)C(C)C1O)CC(O)C2C(=O)O` (stereo partly drawn) showed an AC50 of 2.12 µM.

Tested on: not listed separately
Test: as above
Details: Candida glabrata growth, glucose medium, OD600, 48 h; at 3 µM (top of the series)
Outline: as §1
For `CCOC(=O)N1C(=O)C2(CCCCC2)N(c2ccc(Cl)cc2)C1=S`, the activity change, negative = inhibition was -19.6% (inactive).
With `CCOC(=O)N1C(=O)C2(CCCCC2)N(c2cccc(C)c2)C1=S` the activity change, negative = inhibition was -14.7% (inactive).
With `CCOC(=O)N1C(=O)C2(CCCCC2)N(c2ccc(C)cc2)C1=S` the activity change, negative = inhibition was -13.3% (inactive) and -16.5% (inactive).
With `CCOC(=O)N1C(=O)C2(CCCCC2)N(c2ccc(F)cc2)C1=S` the activity change, negative = inhibition was -16.3% (inactive).
For `C/C=C/[C@@H]1[C@H]2C[C@@H](C)CC[C@@H]2C(C)=C[C@H]1C(=O)c1c(O)c(-c2ccc(O)cc2)c[nH]c1=O`, the activity change, negative = inhibition was -2.31% (inactive).
For `CCOC(=O)N1C(=O)C2(CCCCC2)N(c2ccccc2)C1=S`, the activity change, negative = inhibition was -11.8% (inactive).
In the case of `CCOC(=O)N1C(=O)C2(CCCCC2)N(c2ccc(C#N)cc2)C1=S`, the activity change, negative = inhibition is reported as -17% (inactive).
